Among the data in ChEMBL document CHEMBL3045051 (Med Chem Res, 2011) are inhibition and Activity values, retold here.

SMILES strings stand for the structures. Calls of active or inactive are those of the source. The calls are words filed in the database; no cut-off is given here.

In assay [1] the test system is Radical scavenging activity. The experiment in a line: Antioxidant activity assessed as DPPH radical scavenging activity at 1 X 10^-4 M after 20 min. The assay is classed as functional. An outline of the steps: (§1)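 Test compound was mixed with DPPH (0.05 and 0.1 mM) in ethanol. Absorbance at 517 nm was read after 20 and 60 min and compared with the NDGA standard, with ethanol as control. Each experiment was run at least in triplicate, and the SD of absorbance was <10% of the mean.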

In assay [2] the test system is Respiratory syncytial virus. The experiment in a line: Antiviral activity against Respiratory syncytial virus infected human HeLa cells assessed as inhibition of virus-induced cytopathicity. It counts as functional, organism-based. An outline of the steps: (§2)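 Confluent monolayers (feline kidney Crandell, Vero, HEL or HeLa, as named for each virus) were infected with 100 CCID50 of virus and allowed to adsorb for 1 h. Unbound virus was then removed, and cultures were incubated with test compound in serial dilutions (200, 40, 8 … µM). Cytopathicity was scored once untreated infected controls reached complete cytopathic effect.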

Assay [3] relates to Coxsackievirus B4. As to the kind of experiment: Antiviral activity against Human coxsackievirus B4 infected human HeLa cells assessed as inhibition of virus-induced cytopathicity. The assay is classed as functional, organism-based. The method, boiled down: as §2
The subject of a further assay is Influenza A virus. As to the kind of experiment: Antiviral activity against Unidentified Influenza A virus (H1N2) infected MDCK cells assessed as inhibition of virus-induced cytopathicity. The assay is classed as functional, organism-based. For orientation: Protection from cytopathic effect is a common read-out in antiviral testing.
Another assay relates to Feline coronavirus. The experiment in a line: Antiviral activity against Feline coronavirus infected feline kidney crandell cells assessed as inhibition of virus-induced cytopathicity. It counts as functional, organism-based. An outline of the steps: as §2
For a further assay, the system named is Human alphaherpesvirus 1. As to the kind of experiment: Antiviral activity against […] 1 KOS infected in human HEL cells assessed as inhibition of virus-induced cytopathicity. The assay is classed as functional, organism-based. The method, boiled down: as §2
The test system of the next assay is Human alphaherpesvirus 2. As to the kind of experiment: Antiviral activity against Human herpesvirus 2 strain G infected human HEL cells assessed as inhibition of virus-induced cytopathicity. It counts as functional, organism-based. An outline of the steps: as §2
The next assay concerns Vaccinia virus. As to the kind of experiment: Antiviral activity against Vaccinia virus infected human HEL cells assessed as inhibition of virus-induced cytopathicity. It counts as functional, organism-based. As to conditions: Orthopoxvirus vaccinia.
The test system of assay [4] is Mammalian orthoreovirus 1. As to the kind of experiment: Antiviral activity against Mammalian orthoreovirus 1 infected VERO cells assessed as inhibition of virus-induced cytopathicity. It counts as functional, organism-based. An outline of the steps: as §2
Assay [5] deals with Coxsackievirus B4. As to the kind of experiment: Antiviral activity against Human coxsackievirus B4 infected VERO cells assessed as inhibition of virus-induced cytopathicity. It counts as functional, organism-based. The method, boiled down:
as §2

The next assay deals with Human respirovirus 3. As to the kind of experiment: Antiviral activity against Human parainfluenza virus 3 infected Vero cells assessed as inhibition of virus-induced cytopathicity. The assay is classed as functional, organism-based. The method, boiled down:
as §2

The test system of a further assay is Sindbis virus. As to the kind of experiment: Antiviral activity against Sindbis virus infected Hela cells assessed as inhibition of virus-induced cytopathicity. The assay is classed as functional, organism-based.
Assay [6] has as its system Radical scavenging activity. The experiment in a line: Antioxidant activity assessed as DPPH radical scavenging activity at 5 X 10^-5 M after 60 min. The assay is classed as functional. An outline of the steps: as §1
For orientation: The DPPH test is a chemical assay of radical scavenging.

For assay [7], the system named is Radical scavenging activity. The experiment in a line: Antioxidant activity assessed as DPPH radical scavenging activity at 5 X 10^-5 M after 20 min. It counts as functional. The method, boiled down: as §1
Another assay has as its system Punta Toro virus. As to the kind of experiment: Antiviral activity against Punta Toro virus infected Hela cells assessed as inhibition of virus-induced cytopathicity. It counts as functional, organism-based.
For assay [8], the system named is Radical scavenging activity. The experiment in a line: Antioxidant activity assessed as DPPH radical scavenging activity at 1 X 10^-4 M after 60 min. The assay is classed as functional. An outline of the steps: as §1
Assay [9] has as its system Vesicular stomatitis virus. As to the kind of experiment: Antiviral activity against Vesicular stomatitis virus infected Hela cells assessed as inhibition of virus-induced cytopathicity. The assay is classed as functional, organism-based.
Assay [10] relates to Vesicular stomatitis virus. The experiment in a line: Antiviral activity against Vesicular stomatitis virus infected HEL cells assessed as inhibition of virus-induced cytopathicity. It counts as functional, organism-based.
Assay [11] is described as follows: Antioxidant activity assessed as inhibition of AAPH-induced lipid peroxidation at 1 X 10^-4 M. The assay is classed as functional.

As for `CC(Cc1ccc(O)c(O)c1)C(C)Cc1ccc(O)c(O)c1` (stereo not given), the inhibition – broadly, the percentage by which the read-out fell short of the control – in assay [1] turned out to be 93%; in assay [6], 83%; in assay [7], 81%; in assay [8], 97%. For the same compound, the outcome (in assay [2]; in the assay with Coxsackievirus B4 [3]; with Influenza A virus; in the assay on Influenza A virus (H1N1); with Feline coronavirus; in the assay on Human alphaherpesvirus 1) was inactive. Moreover, the outcome (in the assay on Human alphaherpesvirus 2; in the assay with Vaccinia virus; in assay [4]; in the assay with Coxsackievirus B4 [5]; with Human respirovirus 3; with Sindbis virus) was inactive. For the same compound, the result (in the assay on Punta Toro virus; in assay [9]; in assay [10]) was inactive.

Turning to `O=C(O)/C=C/c1ccc(O)c(O)c1`, the outcome (in [2]; in the assay on Coxsackievirus B4 [3]; in the assay with Influenza A virus; with Influenza A virus (H1N1); in the assay with Feline coronavirus; in the assay on Human alphaherpesvirus 1) was inactive. The result (in the assay with Human alphaherpesvirus 2; with Vaccinia virus; in [4]; in the assay with Coxsackievirus B4 [5]; in the assay with Human respirovirus 3; in the assay with Sindbis virus) was inactive. The result (with Punta Toro virus; in assay [9]; in assay [10]) was inactive.

For the compound `Cc1c(C)c2c(c(C)c1O)CCC(C)(C(=O)O)O2` (stereo not given), the result (in [2]; in the assay on Coxsackievirus B4 [3]; with Influenza A virus; in the assay with Influenza A virus (H1N1); in the assay with Feline coronavirus; with Human alphaherpesvirus 1) was inactive. Further, the outcome (in the assay with Human alphaherpesvirus 2; in the assay with Vaccinia virus; in assay [4]; with Coxsackievirus B4 [5]; in the assay with Human respirovirus 3; with Sindbis virus) was inactive. The result (with Punta Toro virus; in assay [9]; in [10]) was inactive. The inhibition in [11] came out at 63%.
